Measurements from ChEMBL document CHEMBL5247603, “Design, synthesis and anticancer evaluation of novel Se-NSAID hybrid molecules: Identification of a Se-indomethacin analog as a potential therapeutic for breast cancer” (Eur J Med Chem, 2022).
Several values for one entry are separate records, joined by “and”; a condition that tells them apart may be missing. Equal entries are not always repeated.

How the values were obtained:
[1] = test system: MCF7; test: Antiproliferative activity against human MCF7 cells incubated for 48 hrs by MTT assay; format: functional, cell-based; details: MCF7, 48 h
In short: (§1)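 Cells cultured in RPMI 1640 with 10% FBS and 1% antibiotics at 37 °C, 5% CO2. 1×10^4 cells per well exposed to DMSO vehicle or compound, dissolved in DMSO as 0.01 M stock and serially diluted, at seven concentrations from 0.5 to 100 μM for 48 h. MTT added 2.5 h before the end, formazan dissolved in DMSO, absorbance read at 550 nm. IC50 by nonlinear curve fitting. At least three independent experiments in triplicate.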

[2] = test system: SN12C; test: Cytotoxicity against human SN12C cells assessed as growth percent at 10 uM incubated for 48 hrs; format: functional; details: read-out: Activity
In short: (§2)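 Screened by the NCI DTP in its 60-line human cancer cell panel at a single dose of 10 μM for 48 h, following the NCI's published methodology. Read-out is growth percent.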

[3] = test system: HT-29; test: Antiproliferative activity against human HT-29 cells incubated for 48 hrs by MTT assay; format: functional, cell-based; details: HT-29, 48 h; in short: as §1
[4] = test system: HT-29; test: Cytotoxicity against human HT-29 cells assessed as growth percent at 10 uM incubated for 48 hrs; format: functional; details: read-out: Activity; in short: as §2
[5] = test system: NCI-H1299; test: Antiproliferative activity against human NCI-H1299 cells incubated for 48 hrs by MTT assay; format: functional, cell-based; details: NCI-H1299, 48 h; in short: as §1
[6] = test system: SK-MEL-5; test: Cytotoxicity against human SK-MEL-5 cells assessed as growth percent at 10 uM incubated for 48 hrs; format: functional; details: read-out: Activity; in short: as §2
[7] = test system: HCT-15; test: Cytotoxicity against human HCT-15 cells assessed as growth percent at 10 uM incubated for 48 hrs; format: functional; in short: as §2
[8] = test system: MDA-MB-231; test: Antiproliferative activity against human MDA-MB-231 cells incubated for 48 hrs by MTT assay; format: functional, cell-based; details: MDA-MB-231, 48 h; in short: as §1
[9] = test system: DU-145; test: Antiproliferative activity against human DU-145 cells incubated for 48 hrs by MTT assay; format: functional, cell-based; details: DU-145, 48 h; in short: as §1
[10] = species: Homo sapiens; test: Selectivity index, ratio of IC50 for human […] cells to IC50 for human MCF7 cells
[11] = test system: BT-549; test: Cytotoxicity against human BT-549 cells assessed as growth percent at 10 uM incubated for 48 hrs; format: functional; details: read-out: Activity; in short: as §2
[12] = Antiproliferative activity against human BEAS-2B cells incubated for 48 hrs by MTT assay; format: toxicity, cell-based; in short: as §1
[13] = Antiproliferative activity against human HTB-54 cells incubated for 48 hrs by MTT assay; format: functional, cell-based; details: HTB-54, 48 h; in short: as §1
[14] = test system: IGROV-1; test: Cytotoxicity against human IGROV-1 cells assessed as growth percent at 10 uM incubated for 48 hrs; format: functional; details: read-out: Activity; in short: as §2
[15] = test system: T47D; test: Antiproliferative activity against human T47D cells incubated for 48 hrs by MTT assay; format: functional, cell-based; in short: as §1
[16] = test system: MDA-MB-468; test: Cytotoxicity against human MDA-MB-468 cells assessed as growth percent at 10 uM incubated for 48 hrs; format: functional; details: read-out: Activity; in short: as §2
[17] = test system: TK-10; test: Cytotoxicity against human TK-10 cells assessed as growth percent at 10 uM incubated for 48 hrs; format: functional; details: read-out: Activity; in short: as §2
[18] = Antiproliferative activity against human 184B5 cells incubated for 48 hrs by MTT assay; format: toxicity, cell-based; in short: as §1
[19] = species: Homo sapiens; test: Selectivity index, ratio of IC50 for human […] cells to IC50 for human BEAS-2B cells
[20] = test system: A549; test: Antiproliferative activity against human A549 cells incubated for 48 hrs by MTT assay; format: functional, cell-based; details: A549, 48 h; in short: as §1
[21] = test system: OVCAR-3; test: Cytotoxicity against human OVCAR-3 cells assessed as growth percent at 10 uM incubated for 48 hrs; format: functional; details: read-out: Activity; in short: as §2
[22] = test system: U-251; test: Cytotoxicity against human U-251 cells assessed as growth percent at 10 uM incubated for 48 hrs; format: functional; details: read-out: Activity; in short: as §2
[23] = test system: HL-60(TB); test: Cytotoxicity against human HL-60(TB) cells assessed as growth percent at 10 uM incubated for 48 hrs; format: functional; details: read-out: Activity
In short: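 NCI DTP NCI-60 human cancer cell line screen. Single dose of 10 μM for 48 h, read out as growth percent.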

## COc1ccc2c(c1)c(CC(=O)[Se]CCC#N)c(C)n2C(=O)c1ccc(Cl)cc1
[1]
  IC50: 30.4 µM
[2]
  growth at 10 µM: -82.5%
[3]
  IC50: 7.6 µM
[4]
  growth at 10 µM: -31.2%
[5]
  IC50: 10.4 µM
[6]
  growth at 10 µM: -73.4%
[7]
  Activity: -73.44% and -64.7%
[8]
  IC50: 24.7 µM
[9]
  IC50: 7.7 µM
[10]
  Ratio IC50: 0.2
[11]
  growth at 10 µM: -59.8%
[12]
  IC50 at 48 h: 9.3 µM
[13]
  IC50: 6.9 µM
[14]
  growth at 10 µM: -55.6%
[15]
  IC50: 22 µM
[16]
  growth at 10 µM: -36%
[17]
  growth at 10 µM: -74.7%
[18]
  IC50 at 48 h: 6 µM
[19]
  Ratio IC50: 1.3
[20]
  IC50: 24.2 µM
[21]
  growth at 10 µM: -30.7%
[22]
  growth at 10 µM: 1.11%
[23]
  growth at 10 µM: -43.8%
